ChEMBL document CHEMBL1125330, “N-substituted pyrazino[2,3-c][1,2,6]thiadiazine 2,2-dioxides. A new class of diuretics” (J Med Chem, 1992)

What was measured:
[1] = system: Rattus norvegicus; assay: Urinary sodium 3h after the compound was administered 10 mg/kg po in rat; format: ADME, organism-based, Urine; design: dose 10 mg/kg, route oral; details: in vivo
Summary of the method: (§1)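 Onset and duration study in fasted, water-loaded male Sprague-Dawley rats housed two per metabolic cage, six pairs per group. Single oral dose given, then water 2.5 mL/100 g po. Urine volume and sodium (flame photometry) measured over 0-1, 1-2, 2-3, 3-4 and 4-6 h intervals. Mean values compared with vehicle by Student t-test.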

[2] = system: Rattus norvegicus; assay: Mean potassium excretion in rats when compound administered at 10 mg/kg po and vehicle dosed at 33.59 umol/kg; format: ADME, organism-based; design: dose 10 mg/kg, route oral; details: in vivo
Summary of the method: (§2)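 Male Sprague-Dawley rats (HC/CFY, 175-200 g), no food or water for 18 h before and during the test. Single gavage dose (2.5-160 mg/kg; vehicle 1% carboxymethyl cellulose/0.1% Tween 80, 0.5 mL/100 g bw), then distilled water 2.5 mL/100 g bw po. Individual metabolic cages, 6 h urine. K+ by flame photometry, Cl- colorimetric, as mequiv/6 h/kg bw; unpaired Student t-test vs control.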

[3] = system: Rattus norvegicus; assay: Mean sodium excretion in rats when compound administered at 10 mg/kg po and vehicle dosed at 33.59 umol/kg; format: ADME, organism-based; design: dose 10 mg/kg, route oral; details: in vivo
Summary of the method: (§3)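 Male Sprague-Dawley rats (HC/CFY, 175-200 g) fasted and water-deprived 18 h before and during the test. Dosed by gavage at 2.5-160 mg/kg in 1% carboxymethyl cellulose/0.1% Tween 80, 0.5 mL/100 g bw. Immediately hydrated with water (2.5 mL/100 g bw, po). Urine collected 6 h in metabolic cages; Na+ and K+ by flame photometry; mean mequiv/6 h/kg bw; nonpaired Student t-test.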

[4] = system: Rattus norvegicus; assay: Volume of urine 1 hr after the compound was administered 10 mg/kg po in rat; format: ADME, organism-based; design: dose 10 mg/kg, route oral; details: in vivo
Summary of the method: (§4)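 Onset/duration protocol: male Sprague-Dawley rats (HC/CFY, 175-200 g), food and water withdrawn for 18 h before and during the test. Single gavage dose in 1% carboxymethyl cellulose/0.1% Tween 80 (0.5 mL/100 g bw), then distilled water load (2.5 mL/100 g bw po). Two rats per metabolic cage, six pairs per group. Urine collected at 0-1, 1-2, 2-3, 3-4 and 4-6 h; Na+ by flame photometry. Vehicle controls; nonpaired Student t-test.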

[5] = system: Rattus norvegicus; assay: Mean potassium excretion in rats when compound administered at 80 mg/kg po and vehicle dosed at 268.71 umol/kg; format: ADME, organism-based; design: dose 80 mg/kg, route oral; details: in vivo; summary of the method: as §3
[6] = system: Rattus norvegicus; assay: Post dosing time interval of maximum activity; format: functional
Summary of the method: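 Interval of peak activity taken from timed urine collections (0-1, 1-2, 2-3, 3-4, 4-6 h) after a single oral dose in water-loaded fasted rats, […]. Urine volume and Na+ excretion followed over time.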

[7] = system: Rattus norvegicus; assay: Urinary sodium 1 hr after the compound was administered 10 mg/kg po in rat; format: ADME, organism-based, Urine; design: dose 10 mg/kg, route oral; details: in vivo; summary of the method: as §1
[8] = system: Rattus norvegicus; assay: Mean urinary output in rats when compound administered at 2.5 mg/kg po and vehicle dosed at 8.4 umol/kg; format: ADME, organism-based, Urine; design: dose 2.5 mg/kg, route oral; details: in vivo
Summary of the method: (§5)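 Water-loaded male Sprague-Dawley rats (HC/CFY, 175-200 g) fasted and without water for 18 h. Oral gavage of 2.5-160 mg/kg in 1% CMC with 0.1% Tween 80, then distilled water 2.5 mL/100 g po. Urine collected 6 h in metabolic cages, mean output in mL/6 h/kg bw. Unpaired Student t-test against vehicle; dose-response by linear regression.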

[9] = system: Rattus norvegicus; assay: Mean Chlorine excretion in rats when compound administered at 80 mg/kg po and vehicle dosed at 268.71 umol/kg; format: ADME, organism-based; design: dose 80 mg/kg, route oral; details: in vivo; summary of the method: as §2
[10] = system: Rattus norvegicus; assay: Urinary sodium 2 hr after the compound was administered 10 mg/kg po in rat; format: ADME, organism-based, Urine; design: dose 10 mg/kg, route oral; details: in vivo; summary of the method: as §1
[11] = system: Rattus norvegicus; assay: Mean Chlorine excretion in rats when compound administered at 20 mg/kg po and vehicle dosed at 67.18 umol/kg; format: ADME, organism-based; design: dose 20 mg/kg, route oral; details: in vivo; summary of the method: as §2
[12] = system: Rattus norvegicus; assay: Mean urinary output in rats when compound administered at 40 mg/kg po and vehicle dosed at 134.35 umol/kg; format: ADME, organism-based, Urine; design: dose 40 mg/kg, route oral; details: in vivo; summary of the method: as §5
[13] = species: Rattus norvegicus; assay: Dose required to produce increase in 50 % in urine production vs control groups; format: functional; details: Rattus norvegicus, Urine
Summary of the method: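 Male Sprague-Dawley rats (HC/CFY, 175-200 g), fasted and water-deprived 18 h before and during the test. Compound dosed by gavage in 1% carboxymethyl cellulose/0.1% Tween 80, then water load 2.5 mL/100 g bw po. Urine collected 6 h in metabolic cages; Na+ by flame photometry. Effective doses vs vehicle controls derived by linear regression of dose-response data.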

[14] = system: Rattus norvegicus; assay: Mean sodium excretion in rats when compound administered at 20 mg/kg po and vehicle dosed at 67.18 umol/kg; format: ADME, organism-based; design: dose 20 mg/kg, route oral; details: in vivo; summary of the method: as §3
[15] = system: Rattus norvegicus; assay: Mean potassium excretion in rats when compound administered at 40 mg/kg po and vehicle dosed at 134.35 umol/kg; format: ADME, organism-based; design: dose 40 mg/kg, route oral; details: in vivo; summary of the method: as §2
[16] = system: Rattus norvegicus; assay: Mean potassium excretion in rats when compound administered at 2.5 mg/kg po and vehicle dosed at 8.4 umol/kg; format: ADME, organism-based; design: dose 2.5 mg/kg, route oral; details: in vivo; summary of the method: as §2
[17] = system: Rattus norvegicus; assay: Mean urinary output in rats when compound administered at 20 mg/kg po and vehicle dosed at 67.18 umol/kg; format: ADME, organism-based, Urine; design: dose 20 mg/kg, route oral; details: in vivo; summary of the method: as §5
[18] = system: Rattus norvegicus; assay: Mean potassium excretion in rats when compound administered at 20 mg/kg po and vehicle dosed at 67.18 umol/kg; format: ADME, organism-based; design: dose 20 mg/kg, route oral; details: in vivo; summary of the method: as §2
[19] = system: Rattus norvegicus; assay: Mean potassium excretion in rats when compound administered at 0 mg/kg po and vehicle dosed at 0 umol/kg; format: ADME, organism-based; design: dose 0 mg/kg, route oral; details: in vivo; summary of the method: as §2
[20] = system: Rattus norvegicus; assay: Volume of urine 6 hr after the compound was administered 10 mg/kg po in rat; format: ADME, organism-based; design: dose 10 mg/kg, route oral; details: in vivo; summary of the method: as §4
[21] = system: Rattus norvegicus; assay: Mean Chlorine excretion in rats when compound administered at 0 mg/kg po and vehicle dosed at 0 umol/kg; format: ADME, organism-based; design: dose 0 mg/kg, route oral; details: in vivo

In the case of `NS(=O)(=O)c1cc2c(cc1Cl)NCNS2(=O)=O` [HYDROCHLOROTHIAZIDE], the “Urinary Na+” value [1] is reported as 0.17 m equiv, the K [2] is reported as 1.14 m equiv 6hr-1 kg-1 (body weight)-1 and the Na [3] is reported as 2.86 m equiv 6hr-1 kg-1 (body weight)-1. For the same compound, the Urine volume [4] was 1.38 mL, the K [5] was 1.57 m equiv 6hr-1 kg-1 (body weight)-1 and the Time [6] was 2 h. The “Urinary Na+” value [7] was 0.19 m equiv, the V [8] was 32.5 ml 6hr-1 (kg of body weight)-1 and the Cl- [9] was 4.88 m equiv 6hr-1 kg-1 (body weight)-1. For the same compound, the “Urinary Na+” value [10] was 0.39 m equiv, the Cl- [11] was 4.67 m equiv 6hr-1 kg-1 (body weight)-1 and the V [12] was 44.48 ml 6hr-1 (kg of body weight)-1. The ED50 [13] was 4.86 mg/kg, the Na [14] was 3.05 m equiv 6hr-1 kg-1 (body weight)-1 and the K [15] was 1.64 m equiv 6hr-1 kg-1 (body weight)-1. The K [16] was 1.26 m equiv 6hr-1 kg-1 (body weight)-1, the V [17] was 42.94 ml 6hr-1 (kg of body weight)-1 and the K [18] was 1.43 m equiv 6hr-1 kg-1 (body weight)-1. The K [19] was 0.53 m equiv 6hr-1 kg-1 (body weight)-1, the Urine volume [20] was 3.42 mL and the Cl- [21] was 0.78 m equiv 6hr-1 kg-1 (body weight)-1.
